In ChEMBL document CHEMBL1136949, “Regioselective synthesis and biological evaluation of bis(indolyl)methane derivatized 1,4-disubstituted 1,2,3-bistriazoles as anti-infective agents” (2009):
Activity calls are given as the source filed them. The calls are words filed in the database; no cut-off is given here.

How the values were obtained:
Escherichia coli = experiment: Antibacterial activity against Escherichia coli ATCC 25922 at 100 ug/mL after 24 hrs by disk diffusion method; format: functional, organism-based
Procedure, shortened: (§1)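 Paper-disc diffusion on Mueller Hinton agar, pH 7.4 ± 0.2 at 25 °C. Whatman No. 2 discs (5 mm) were heat-sterilized at 160 °C for 30 min, loaded with DMSO test solution at 100 µg/10 µL and dried, then laid on the agar. Plates were held 1 h in the refrigerator for diffusion, then incubated 24 h at 37 °C. Inhibition zone diameter was read in mm. DMSO served as solvent control; ciprofloxacin disc as reference.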

Candida albicans = experiment: Antifungal activity against Candida albicans ATCC 10231 at 100 ug/mL after 24 hrs by disk diffusion method; format: functional; settings: ATCC 10231, 24 h, read-out: DIZ
Procedure, shortened: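 Disc diffusion as for the antibacterial test, on agar medium of glucose, peptone and Sabouraud dextrose agar in distilled water, pH 5.5 ± 0.2 at 25 °C. Sterilized 5 mm paper discs were loaded with DMSO test solution at 100 µg/10 µL and dried. Plates were held 1 h refrigerated, then incubated 24 h at 37 °C. Zone of inhibition was measured in mm.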

Staphylococcus aureus = experiment: Antibacterial activity against Staphylococcus aureus ATCC 25923 at 100 ug/mL after 24 hrs by disk diffusion method; format: functional; settings: ATCC 25923, 24 h, read-out: DIZ; procedure, shortened: as §1

SMILES	Activity (Escherichia coli)	zone of inhibition at 100 µg/mL (Candida albicans)	zone of inhibition at 100 µg/mL (Staphylococcus aureus)
c1ccc(Cn2cc(Cn3cc(C(c4ccccc4)c4cn(Cc5cn(Cc6ccccc6)nn5)c5ccccc45)c4ccccc43)nn2)cc1	inactive	16 mm	20 mm
COc1ccc(C(c2cn(Cc3cn(Cc4ccc(Cl)cc4)nn3)c3ccccc23)c2cn(Cc3cn(Cc4ccc(Cl)cc4)nn3)c3ccccc23)cc1	inactive	21 mm	16 mm
Clc1ccc(Cn2cc(Cn3cc(C(c4ccccc4)c4cn(Cc5cn(Cc6ccc(Cl)cc6)nn5)c5ccc(Br)cc45)c4cc(Br)ccc43)nn2)cc1	inactive	21 mm	16 mm
Cc1c(C(c2ccc(Cl)cc2)c2c(C)n(Cc3cn(Cc4ccccc4)nn3)c3ccccc23)c2ccccc2n1Cc1cn(Cc2ccccc2)nn1	inactive	18 mm	20 mm
O=C(O)c1cn(C2CC2)c2cc(N3CCNCC3)c(F)cc2c1=O [CIPROFLOXACIN]			22 mm
Cc1c(C(c2ccccc2)c2c(C)n(Cc3cn(Cc4ccccc4)nn3)c3ccccc23)c2ccccc2n1Cc1cn(Cc2ccccc2)nn1	inactive	16 mm	20 mm
Cc1c(C(c2ccc(Cl)cc2)c2c(C)n(Cc3cn(Cc4ccc(Cl)cc4)nn3)c3ccccc23)c2ccccc2n1Cc1cn(Cc2ccc(Cl)cc2)nn1	inactive	18 mm	19 mm
COc1ccc(Cn2cc(Cn3cc(C(c4ccccc4)c4cn(Cc5cn(Cc6ccc(OC)cc6)nn5)c5ccccc45)c4ccccc43)nn2)cc1	inactive	16 mm	18 mm
COc1ccc(C(c2cn(Cc3cn(Cc4ccccc4)nn3)c3ccccc23)c2cn(Cc3cn(Cc4ccccc4)nn3)c3ccccc23)cc1	inactive	17 mm	19 mm
CC(=O)N1CCN(c2ccc(OCC3COC(Cn4ccnc4)(c4ccc(Cl)cc4Cl)O3)cc2)CC1 (configuration not stated) [KETOCONAZOLE]		24 mm	
Clc1ccc(Cn2cc(Cn3cc(C(c4ccccc4)c4cn(Cc5cn(Cc6ccc(Cl)cc6)nn5)c5ccccc45)c4ccccc43)nn2)cc1	inactive	20 mm	17 mm
Clc1ccc(Cn2cc(Cn3cc(C(c4ccc(Cl)cc4)c4cn(Cc5cn(Cc6ccc(Cl)cc6)nn5)c5ccccc45)c4ccccc43)nn2)cc1	inactive	16 mm	20 mm
COc1ccc(C(c2cn(Cc3cn(Cc4ccccc4)nn3)c3ccc(Br)cc23)c2cn(Cc3cn(Cc4ccccc4)nn3)c3ccc(Br)cc23)cc1	inactive	16 mm	20 mm
COc1ccc(Cn2cc(Cn3cc(C(c4ccc(OC)cc4)c4cn(Cc5cn(Cc6ccc(OC)cc6)nn5)c5ccccc45)c4ccccc43)nn2)cc1	inactive	16 mm	18 mm
COc1ccc(C(c2c(C)n(Cc3cn(Cc4ccc(Cl)cc4)nn3)c3ccccc23)c2c(C)n(Cc3cn(Cc4ccc(Cl)cc4)nn3)c3ccccc23)cc1	inactive	20 mm	16 mm
Cc1c(C(c2ccccc2)c2c(C)n(Cc3cn(Cc4ccc(Cl)cc4)nn3)c3ccccc23)c2ccccc2n1Cc1cn(Cc2ccc(Cl)cc2)nn1	inactive	19 mm	17 mm
Brc1ccc2c(c1)c(C(c1ccccc1)c1cn(Cc3cn(Cc4ccccc4)nn3)c3ccc(Br)cc13)cn2Cc1cn(Cc2ccccc2)nn1	inactive	21 mm	16 mm
